# Experimental data from ChEMBL document CHEMBL4152184, “NB 06: From a simple lysosomotropic aSMase inhibitor to tools for elucidating the role of lysosomes in signaling apoptosis and LPS-induced inflammation” (Eur J Med Chem, 2018).
# Activity calls are given as the source filed them. No cut-off for these calls is given here.
# Key:
# [1] = target: T1, Sphingomyelin phosphodiesterase (Homo sapiens) (UniProt P17405); experiment: Inhibition of mmLDL-stimulated acid sphingomyelinase in human PBMC lysates at 2 to 50 uM preincubated for 30 mins followed by mmLDL stimulation measured after 4 hrs by YO-PRO-1/Hoechst 33342 staining based assay
# T1 sequence (whole entry): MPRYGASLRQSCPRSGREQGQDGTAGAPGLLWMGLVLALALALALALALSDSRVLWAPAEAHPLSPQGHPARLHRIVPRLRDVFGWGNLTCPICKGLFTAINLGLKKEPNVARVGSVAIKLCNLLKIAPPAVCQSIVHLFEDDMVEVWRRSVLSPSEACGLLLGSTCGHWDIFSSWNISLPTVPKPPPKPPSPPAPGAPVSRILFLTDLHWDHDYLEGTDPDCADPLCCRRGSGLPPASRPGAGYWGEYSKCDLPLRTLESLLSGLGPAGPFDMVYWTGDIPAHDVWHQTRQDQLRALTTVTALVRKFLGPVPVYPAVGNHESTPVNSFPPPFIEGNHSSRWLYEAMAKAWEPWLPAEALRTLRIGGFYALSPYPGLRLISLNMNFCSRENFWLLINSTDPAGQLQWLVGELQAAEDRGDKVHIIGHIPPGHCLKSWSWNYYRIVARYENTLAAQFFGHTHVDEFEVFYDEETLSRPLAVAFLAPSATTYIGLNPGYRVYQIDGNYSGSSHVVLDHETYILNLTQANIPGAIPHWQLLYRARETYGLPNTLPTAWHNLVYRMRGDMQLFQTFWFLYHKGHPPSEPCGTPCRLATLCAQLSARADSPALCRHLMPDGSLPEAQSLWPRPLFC
# [2] = target: T2, Acid ceramidase (Homo sapiens) (UniProt Q13510); experiment: Inhibition of mmLDL-stimulated acid ceramidase in human PBMC assessed as ratio of C24:1-ceramide/lipid phosphate level at 10 uM preincubated for 30 mins followed by mmLDL stimulation measured after 4 hrs by HPLC method (reference value: 1.16); assay type: cell-based
# T2 sequence (whole entry): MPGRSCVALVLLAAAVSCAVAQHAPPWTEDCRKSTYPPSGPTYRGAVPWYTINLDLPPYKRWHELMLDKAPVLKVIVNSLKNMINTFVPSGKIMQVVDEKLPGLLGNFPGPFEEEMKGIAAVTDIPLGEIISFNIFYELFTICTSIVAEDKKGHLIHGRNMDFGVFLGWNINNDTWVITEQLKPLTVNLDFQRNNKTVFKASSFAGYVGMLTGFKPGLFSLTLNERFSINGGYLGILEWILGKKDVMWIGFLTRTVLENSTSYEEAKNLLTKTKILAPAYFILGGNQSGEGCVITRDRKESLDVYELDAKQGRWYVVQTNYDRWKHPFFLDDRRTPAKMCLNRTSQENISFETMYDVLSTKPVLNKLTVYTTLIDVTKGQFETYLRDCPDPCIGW
# How it was run: (§1)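 Human macrophages from primary culture were preincubated 30 min with 10 µM compound. They were then stimulated 4 h with mmLDL (54 µg/mL), TNFalpha (3 ng/mL) or exogenous C6-ceramide (10 µM), or left unstimulated. Individual ceramide species (C16 and C24:1) were quantified in the cell lipid extracts.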
# [3] = target: T2, Acid ceramidase (Homo sapiens); experiment: Inhibition of acid ceramidase in human PBMC assessed as ratio of C24:1-ceramide/lipid phosphate level at 10 uM incubated for 30 mins measured after 4 hrs by HPLC method; assay type: cell-based; how it was run: as §1
# MONO-MAC-6 [4] = experiment: Decrease in inflammation-related genes in LPS-stimulated human MONO-MAC-6 cells preincubated for 30 mins followed by LPS stimulation measured after 6 hrs by microarray analysis; assay type: functional, cell-based
# How it was run: (§2)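 Total RNA was isolated, transcribed and labeled with DY-647 dye, then co-hybridized with DY-548-labeled cDNA from untreated cells on an inflammation oligonucleotide chip (780 gene probes). Differential expression >1.5 was taken as significant.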
# MONO-MAC-6 [5] = experiment: Upregulation of FCGR2B mRNA expression level in LPS-stimulated human MONO-MAC-6 cells preincubated for 30 mins followed by LPS stimulation measured after 4 hrs by qRT-PCR analysis relative to control; assay type: functional
# MONO-MAC-6 [6] = experiment: Upregulation of CXCL3 mRNA expression level in LPS-stimulated human MONO-MAC-6 cells at 5 uM preincubated for 30 mins followed by LPS stimulation measured after 6 hrs by oligonucleotide array hybridization assay (reference value: 5.74); assay type: functional
# MONO-MAC-6 [7] = experiment: Upregulation of CCL4 mRNA expression level in LPS-stimulated human MONO-MAC-6 cells at 5 uM preincubated for 30 mins followed by LPS stimulation measured after 2 hrs by oligonucleotide array hybridization assay (reference value: 5.78); assay type: functional
# MONO-MAC-6 [8] = experiment: Upregulation of CCL4 mRNA expression level in LPS-stimulated human MONO-MAC-6 cells at 5 uM preincubated for 30 mins followed by LPS stimulation measured after 4 hrs by oligonucleotide array hybridization assay (reference value: 18.52); assay type: functional
# MONO-MAC-6 [9] = experiment: Upregulation of CCL20 mRNA expression level in LPS-stimulated human MONO-MAC-6 cells at 5 uM preincubated for 30 mins followed by LPS stimulation measured after 1 hr by oligonucleotide array hybridization assay (reference value: 1.07); assay type: functional
# MONO-MAC-6 [10] = experiment: Downregulation of CCL20 mRNA expression level in human MONO-MAC-6 cells at 5 uM incubated for 30 mins measured after 2 hrs by oligonucleotide array hybridization assay relative to control; assay type: functional; how it was run: as §2
# MONO-MAC-6 [11] = experiment: Downregulation of PTX3 mRNA expression level in human MONO-MAC-6 cells at 5 uM incubated for 30 mins measured after 2 hrs by oligonucleotide array hybridization assay relative to control; assay type: functional; how it was run: as §2
# MONO-MAC-6 [12] = experiment: Upregulation of PTX3 mRNA expression level in LPS-stimulated human MONO-MAC-6 cells at 5 uM preincubated for 30 mins followed by LPS stimulation measured after 4 hrs by oligonucleotide array hybridization assay (reference value: 4.65); assay type: functional
# MONO-MAC-6 [13] = experiment: Upregulation of CXCL10 mRNA expression level in LPS-stimulated human MONO-MAC-6 cells at 5 uM preincubated for 30 mins followed by LPS stimulation measured after 1 hr by oligonucleotide array hybridization assay (reference value: 1.18); assay type: functional
# MONO-MAC-6 [14] = experiment: Upregulation of CXCL10 mRNA expression level in human MONO-MAC-6 cells at 5 uM incubated for 30 mins measured after 1 hr by oligonucleotide array hybridization assay relative to control; assay type: functional
# MONO-MAC-6 [15] = experiment: Downregulation of CXCL2 mRNA expression level in human MONO-MAC-6 cells at 5 uM incubated for 30 mins measured after 6 hrs by oligonucleotide array hybridization assay relative to control; assay type: functional; how it was run: as §2
# MONO-MAC-6 [16] = experiment: Upregulation of PTGS2 mRNA expression level in LPS-stimulated human MONO-MAC-6 cells at 5 uM preincubated for 30 mins followed by LPS stimulation measured after 2 hrs by oligonucleotide array hybridization assay (reference value: 1.97); assay type: functional
# MONO-MAC-6 [17] = experiment: Upregulation of ICAM1 mRNA expression level in LPS-stimulated human MONO-MAC-6 cells at 5 uM preincubated for 30 mins followed by LPS stimulation measured after 1 hr by oligonucleotide array hybridization assay (reference value: 1.17); assay type: functional
# MONO-MAC-6 [18] = experiment: Upregulation of IL-6 mRNA expression level in LPS-stimulated human MONO-MAC-6 cells at 5 uM preincubated for 30 mins followed by LPS stimulation measured after 4 hrs by qRT-PCR method (reference value: 76.46); assay type: functional
smiles,measurement,setting,value
COc1ccc(CCN(C)CCCn2c3ccccc3c3ccccc32)cc1,inhibition,[1],Active
same,Ratio,[2],2.45
same,Ratio,[3],8.71
same,Activity,MONO-MAC-6 [4],Active
same,fold change (FC),MONO-MAC-6 [5],2.93
same,fold change (FC),MONO-MAC-6 [6],1.15
same,fold change (FC),MONO-MAC-6 [7],3.09
same,fold change (FC),MONO-MAC-6 [8],8.04
same,fold change (FC),MONO-MAC-6 [9],1.03
same,fold change (FC),MONO-MAC-6 [10],1
same,fold change (FC),MONO-MAC-6 [11],1.61
same,fold change (FC),MONO-MAC-6 [12],1.91
same,fold change (FC),MONO-MAC-6 [13],1.69
same,fold change (FC),MONO-MAC-6 [14],1.11
same,fold change (FC),MONO-MAC-6 [15],5.44
same,fold change (FC),MONO-MAC-6 [16],3.66
same,fold change (FC),MONO-MAC-6 [17],1.11
same,fold change (FC),MONO-MAC-6 [18],29.11
